Source: ChEMBL document CHEMBL1129987, “Structure-based design of nonpeptidic HIV protease inhibitors: the sulfonamide-substituted cyclooctylpyramones” (J Med Chem, 1997)
pEC50, pKi: −log10 of the molar value.

Key:
[1] = Total plasma clearance value was obtained after intravenous administration of 2.6 mg/kg of drug in male Dawley rats; type: ADME, organism-based; design: dose 2.6 mg/kg, route intravenous; conditions: Sprague-Dawley, rat
[2] = Maximum concentration was measured after peroral administration of 5.0 mg/kg of drug in male Dawley rats; type: ADME, organism-based; design: dose 5 mg/kg, route oral; conditions: Sprague-Dawley, rat, in vivo, po
[3] = Maximum time taken by the drug to reach peak concentration after peroral administration of 5.0 mg/kg of drug in male Dawley rats; type: ADME, organism-based; design: dose 5 mg/kg, route oral; conditions: Sprague-Dawley, rat, in vivo, po
[4] = Oral bioavailability in rat (Sprague-Dawley) (male) (dose 5 mg/kg); type: ADME, organism-based; conditions: in vivo
[5] = Apparent volume of distribution was obtained after intravenous administration of 2.6 mg/kg of drug in male Dawley rats; type: ADME, organism-based; design: dose 2.6 mg/kg, route intravenous; conditions: Sprague-Dawley, rat, in vivo, read-out: Vss
[6] = Half-life was measured after intravenous administration of 2.6 mg/kg of drug in male Dawley rats; type: ADME, organism-based; design: dose 2.6 mg/kg, route intravenous; conditions: Sprague-Dawley, rat, in vivo
[7] = system: Human immunodeficiency virus 1; experiment: Antiviral activity in HIV-1 infected H9 cells; type: functional; conditions: Human immunodeficiency virus 1, H9; read-out: ED50 (the source's name)
Procedure, shortened: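 H9 cells infected with HIV-1 IIIB at MOI about 0.005, spun down (200g, 10 min), resuspended at 8 × 10^5 cells/mL in RPMI Complete and mixed with compound; final DMSO 0.1%, triplicate per concentration. After 5 days at 37 °C in 5% CO2, supernatant p24 antigen was measured by ELISA. ED50 is the drug amount that reduces p24 by 50% versus DMSO drug-free controls.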

[8] = Median cell culture toxic dose was evaluated against H9 cell line; type: ADME, cell-based; conditions: human, H9 cells; read-out: CCTD50
[9] = Total plasma clearance value was obtained after intravenous administration of 5.1 mg/kg of drug in male Dawley rats; type: ADME, organism-based; design: dose 5.1 mg/kg, route intravenous; conditions: Sprague-Dawley, rat
[10] = Apparent volume of distribution was obtained after intravenous administration of 5.1 mg/kg of drug in male Dawley rats; type: ADME, organism-based; design: dose 5.1 mg/kg, route intravenous; conditions: Sprague-Dawley, rat, in vivo, read-out: Vss
[11] = Half-life was measured after intravenous administration of 5.1 mg/kg of drug in male Dawley rats; type: ADME, organism-based; design: dose 5.1 mg/kg, route intravenous; conditions: Sprague-Dawley, rat, in vivo
Rattus norvegicus [12] = experiment: (§1) Total plasma clearance value was obtained after intravenous administration of […] mg/kg of drug in male Dawley rats; type: ADME, organism-based; conditions: in vivo, 2.8 mg/kg
[13] = Maximum concentration was measured after peroral administration of 5.2 mg/kg of drug in male Dawley rats; type: ADME, organism-based; design: dose 5.2 mg/kg, route oral; conditions: Sprague-Dawley, rat, in vivo, po
[14] = Maximum time taken by the drug to reach peak concentration after peroral administration of 5.2 mg/kg of drug in male Dawley rats; type: ADME, organism-based; design: dose 5.2 mg/kg, route oral; conditions: Sprague-Dawley, rat, in vivo, po
[15] = Oral bioavailability in rat (Sprague-Dawley) (male) (dose 5.2 mg/kg p.o.); type: ADME, organism-based; conditions: in vivo
Rattus norvegicus [16] = experiment: (§2) Apparent volume of distribution was obtained after intravenous administration of 2.8 mg/kg of drug in male Dawley rats; type: ADME, organism-based; design: dose 2.8 mg/kg, route intravenous; conditions: in vivo
Rattus norvegicus [17] = experiment: (§3) Half-life was measured after intravenous administration of […] mg/kg of drug in male Dawley rats; type: ADME, organism-based; conditions: in vivo, 2.8 mg/kg
[18] = molecular target: Human immunodeficiency virus type 1 protease (Human immunodeficiency virus 1, UniProt Q72874); experiment: Binding affinity against HIV-1 protease
[19] = Total plasma clearance value was obtained after intravenous administration of 1.8 mg/kg of drug in male Beagle dogs; type: ADME, organism-based, Canis lupus familiaris; design: dose 1.8 mg/kg, route intravenous; conditions: dog
[20] = Total plasma clearance value was obtained after intravenous administration of 2.7 mg/kg of drug in male Dawley rats; type: ADME, organism-based; design: dose 2.7 mg/kg, route intravenous; conditions: Sprague-Dawley, rat
[21] = Maximum concentration was measured after peroral administration of 10 mg/kg of drug in male Beagle dogs; type: ADME, organism-based, Canis lupus familiaris; design: dose 10 mg/kg, route oral; conditions: dog, in vivo, po
Procedure, shortened: (§4)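 Male beagle dogs received a 10 mg/kg oral dose. tmax is reported as a range. Bioavailability was calculated as %F = (AUCpo/AUCiv) × (doseiv/dosepo) against a separate iv study. Values are mean ± SD, n = 3.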

[22] = Maximum time taken by the drug to reach peak concentration after peroral administration of 10 mg/kg of drug male in male Beagle dogs; type: ADME, organism-based, Canis lupus familiaris; design: dose 10 mg/kg, route oral; conditions: dog, in vivo, po; procedure, shortened: as §4
[23] = Maximum time taken by the drug to reach peak concentration after peroral administration of 5.2 mg/kg of drug male in Dawley rats; type: ADME, organism-based; design: dose 5.2 mg/kg, route oral; conditions: Sprague-Dawley, rat, in vivo, po
[24] = Oral bioavailability in dog (Beagle) (male) (dose 10 mg/kg p.o.); type: ADME, organism-based, Canis lupus familiaris; conditions: in vivo; procedure, shortened: as §4
[25] = Apparent volume of distribution was obtained after intravenous administration of 1.8 mg/kg of drug in male Beagle dogs; type: ADME, organism-based, Canis lupus familiaris; design: dose 1.8 mg/kg, route intravenous; conditions: dog, in vivo, read-out: Vss
[26] = Apparent volume of distribution was obtained after intravenous administration of 2.7 mg/kg of drug in male Dawley rats; type: ADME, organism-based; design: dose 2.7 mg/kg, route intravenous; conditions: Sprague-Dawley, rat, in vivo, read-out: Vss
[27] = Half-life was measured after intravenous administration of 1.8 mg/kg of drug in male Beagle dogs; type: ADME, organism-based, Canis lupus familiaris; design: dose 1.8 mg/kg, route intravenous; conditions: dog, in vivo
[28] = Half-life was measured after intravenous administration of 2.7 mg/kg of drug in male Dawley rats; type: ADME, organism-based; design: dose 2.7 mg/kg, route intravenous; conditions: Sprague-Dawley, rat, in vivo
[29] = Total plasma clearance value was obtained after intravenous administration of 2.5 mg/kg of drug in male Dawley rats; type: ADME, organism-based; design: dose 2.5 mg/kg, route intravenous; conditions: Sprague-Dawley, rat
[30] = Total plasma clearance value was obtained after intravenous administration of 4.9 mg/kg of drug in male Beagle dogs; type: ADME, organism-based, Canis lupus familiaris; design: dose 4.9 mg/kg, route intravenous; conditions: dog
[31] = Maximum concentration was measured after peroral administration of 5.1 mg/kg of drug in male Dawley rats; type: ADME, organism-based; design: dose 5.1 mg/kg, route oral; conditions: Sprague-Dawley, rat, in vivo, po
[32] = Maximum time taken by the drug to reach peak concentration after peroral administration of 5.1 mg/kg of drug male in Dawley rats; type: ADME, organism-based; design: dose 5.1 mg/kg, route oral; conditions: Sprague-Dawley, rat, in vivo, po
[33] = Oral bioavailability in rat (Sprague-Dawley) (male) (dose 5.1 mg/kg p.o.); type: ADME, organism-based; conditions: in vivo
[34] = Apparent volume of distribution was obtained after intravenous administration of 4.9 mg/kg of drug in male Beagle dogs; type: ADME, organism-based, Canis lupus familiaris; design: dose 4.9 mg/kg, route intravenous; conditions: dog, in vivo, read-out: Vss
[35] = Half-life was measured after intravenous administration of 4.9 mg/kg of drug in male Beagle dogs; type: ADME, organism-based, Canis lupus familiaris; design: dose 4.9 mg/kg, route intravenous; conditions: dog, in vivo
[36] = Half-life was measured after intravenous administration of 2.5 mg/kg of drug in male Dawley rats; type: ADME, organism-based; design: dose 2.5 mg/kg, route intravenous; conditions: Sprague-Dawley, rat, in vivo
[37] = as §1; type: ADME, organism-based; conditions: male, Sprague-Dawley, rat, plasma, 2.8 mg/kg
[38] = Maximum time taken by the drug to reach peak concentration after peroral administration of 5.1 mg/kg of drug in male Dawley rats; type: ADME, organism-based; design: dose 5.1 mg/kg, route oral; conditions: Sprague-Dawley, rat, in vivo, po
[39] = as §2; type: ADME, organism-based; design: dose 2.8 mg/kg, route intravenous; conditions: male, Sprague-Dawley, rat, in vivo, read-out: Vss
[40] = as §3; type: ADME, organism-based; conditions: male, Sprague-Dawley, rat, in vivo, 2.8 mg/kg

SMILES | Cmax [2] [µM] | Tmax [3] [min] | bioavailability [4] [%] | pEC50 [7] | Cmax [13] [µM] | bioavailability [15] [%] | pKi [18] | Tmax [22] [min] | bioavailability [24] [%] | Cmax [31] [µM] | bioavailability [33] [%] | CC50 [8] [µM] | further results
N#Cc1ccc(S(=O)(=O)Nc2cccc([C@H](c3c(O)oc4c(c3=O)CCCCCC4)C3CC3)c2)cc1 | 13 | 15 | 31 | 5.08 |  |  |  |  |  |  |  | > 30 | clearance [1]: 0.933 mL/min/kg; Vd [5]: 0.15 L/kg; half-life [6]: 450 min
O=c1c2c(oc(O)c1[C@@H](c1cccc(NS(=O)(=O)c3ccc(F)cc3)c1)C1CC1)CCCCCC2 |  |  |  | < 5.00 | 24 | 53 | 8.68 |  |  |  |  | > 30 | CL (Rattus norvegicus [12]): 0.067 mL/min/kg; Tmax [14]: 15 min; Vss (Rattus norvegicus [16]): 0.15 L/kg; T1/2 (Rattus norvegicus [17]): 360 min

Compounds with a higher pEC50 [7], results first:

Cmax [2] [µM] | Tmax [3] [min] | bioavailability [4] [%] | pEC50 [7] | Cmax [13] [µM] | bioavailability [15] [%] | pKi [18] | Tmax [22] [min] | bioavailability [24] [%] | Cmax [31] [µM] | bioavailability [33] [%] | SMILES | CC50 [8] [µM] | further results
 |  |  | 5.70 | 31 | 50 | 8.51 | 30 | 107 |  |  | O=c1c2c(oc(O)c1C(c1cccc(NS(=O)(=O)c3ccc(F)cc3)c1)C1CC1)CCCCCC2 (stereo unspecified) | 68 | clearance [19]: 3.17 mL/min/kg; clearance [20]: 0.717 mL/min/kg; Cmax [21]: 61 µM; Tmax [23]: 15 min; Vd [25]: 0.08 L/kg; Vd [26]: 0.16 L/kg; half-life [27]: 34.2 min; half-life [28]: 372 min
 |  |  | 5.89 |  |  |  | 30 | 77 | 24 | 42 | N#Cc1ccc(S(=O)(=O)Nc2cccc(C(c3c(O)c4c(oc3=O)CCCCCC4)C3CC3)c2)cc1 (stereo unspecified) | 90 | clearance [29]: 1.25 mL/min/kg; clearance [30]: 0.733 mL/min/kg; Tmax [32]: 15 min; Vd [34]: 0.085 L/kg; half-life [35]: 378 min; half-life [36]: 180 min
19 | 30 | 42 | 5.92 |  |  |  |  |  |  |  | N#Cc1ccc(S(=O)(=O)Nc2cccc([C@@H](c3c(O)oc4c(c3=O)CCCCCC4)C3CC3)c2)cc1 | > 30 | clearance [9]: 0.817 mL/min/kg; Vd [10]: 0.12 L/kg; half-life [11]: 372 min
 |  |  | 6.10 |  |  | 8.85 |  |  | 10 | 58 | O=c1c2c(oc(O)c1[C@H](c1cccc(NS(=O)(=O)c3ccc(F)cc3)c1)C1CC1)CCCCCC2 | > 30 | clearance [37]: 1.92 mL/min/kg; Tmax [38]: 15 min; Vd [39]: 0.13 L/kg; half-life [40]: 132 min
